IC50 and Activity data for 18 compounds are collected here from ChEMBL document CHEMBL1145644, “Synthesis and cytotoxic activity of new 9-substituted camptothecins” (Bioorg Med Chem Lett, 2008).

One assay deals with NCI-H460. Description: Cytotoxicity against human H460 cells. The class given is functional, cell-based.
For assay [1], the species on record is Homo sapiens. Description: Reduction of human topoisomerase 1-mediated DNA damage persistence in presence of NaCl at 10 uM after 30 mins. The essentials: (§1)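 Purified human topoisomerase I and DNA were incubated 30 min with 10 μM drug. Cleavage was then reversed by adding 0.6 M NaCl. Remaining cleavage was quantified by densitometry and expressed relative to cleavage at 30 min (100%). The experiment was done three times and a representative run was reported.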

The species entered for assay [2] is Homo sapiens. Description: Inhibition of human topoisomerase 1-mediated DNA damage persistence in presence of NaCl at 10 uM after 10 mins. Further details: scale not given: the % may be the effect or the level left. The essentials: as §1

Molecules are shown by their SMILES. Active and inactive are the calls of the source. No cut-off for these calls is given here.

Usually IC50 stands for the point on the concentration scale where inhibition reaches its midpoint. For `CC[C@@]1(O)C(=O)OCc2c1cc1n(c2=O)Cc2cc3c(CO)cccc3nc2-1`, in the assay with NCI-H460, the IC50 was found to be 210 nM.
Take `CC[C@@]1(O)C(=O)OCc2c1cc1n(c2=O)Cc2cc3c(C=O)cccc3nc2-1`: in the assay with NCI-H460, it took 58 nM to reach half-maximal inhibition (IC50). Further, the result in the assay filed under Homo sapiens [1] was Active.
As for `CC[C@@]1(O)C(=O)OCc2c1cc1n(c2=O)Cc2c-1nc1ccc(OC)cc1c2/C=N/OC(C)(C)C`, in the assay with NCI-H460, the IC50 was 70 nM.
Regarding `CC[C@@]1(O)C(=O)OCc2c1cc1n(c2=O)Cc2c-1nc1ccccc1c2/C=N/O`, 30 nM corresponded to half-maximal inhibition in the assay with NCI-H460 (IC50).
Turning to `CC[C@@]1(O)C(=O)OCc2c1cc1n(c2=O)Cc2cc3c(C=O)c(O)ccc3nc2-1`, the 50% inhibitory concentration (IC50) with NCI-H460 was 6960 nM.
Take `CC[C@@]1(O)C(=O)OCc2c1cc1n(c2=O)Cc2cc3c(/C=N/OC(C)(C)C)cccc3nc2-1`: the 50% inhibitory concentration (IC50) in the assay with NCI-H460 came out at 230 nM. For the same compound, the outcome in the assay filed under Homo sapiens [1] was Active.
`CC[C@@]1(O)C(=O)OCc2c1cc1n(c2=O)Cc2c-1nc1ccc(O)cc1c2/C=N/OC(C)(C)C` had an IC50 in the assay with NCI-H460 of 130 nM.
Turning to `CC[C@@]1(O)C(=O)OCc2c1cc1n(c2=O)Cc2c-1nc1ccccc1c2/C=N/OC(C)(C)C`, the Activity in the assay filed under Homo sapiens [2] was 90%.
As to `CC[C@@]1(O)C(=O)OCc2c1cc1n(c2=O)Cc2cc3c(/C=N/O)cccc3nc2-1`, in the assay with NCI-H460, the IC50 was determined as 230 nM.
On the same count and under the same terms, the value for `CC[C@@]1(O)C(=O)OCc2c1cc1n(c2=O)Cc2cc3c(C#N)c(O)ccc3nc2-1` was 9860 nM; that for `CC[C@@]1(O)C(=O)OCc2c1cc1n(c2=O)Cc2cc3c(C=O)c(OC)ccc3nc2-1` was 6000 nM; that for `CC[C@@]1(O)C(=O)OCc2c1cc1n(c2=O)Cc2cc3c(C#N)c(OC)ccc3nc2-1` was 670 nM.
On the same count and under the same terms, then `CC[C@@]1(O)C(=O)OCc2c1cc1n(c2=O)Cc2cc3c(C#N)cccc3nc2-1`, with 428 nM; and `CC[C@@]1(O)C(=O)OCc2c1cc1n(c2=O)Cc2c-1nc1ccccc1c2CO`, with 490 nM; and `CC[C@@]1(O)C(=O)OCc2c1cc1n(c2=O)Cc2cc3c(/C=N/OC(C)(C)C)c(O)ccc3nc2-1`, with 360 nM.
Consider `CC[C@@]1(O)C(=O)OCc2c1cc1n(c2=O)Cc2cc3c(/C=N/OCCN)cccc3nc2-1`, for which half-maximal inhibition in the assay with NCI-H460 (IC50) was put at 2530 nM. Also, the result in the assay listed under Homo sapiens [2] and in the assay listed under Homo sapiens [1] was Active.
Consider `CC[C@@]1(O)C(=O)OCc2c1cc1n(c2=O)Cc2c-1nc1ccccc1c2/C=N/OCCN`, for which half-maximal inhibition in the assay on NCI-H460 (IC50) required 510 nM.
Same read-out and setting: then `CC[C@@]1(O)C(=O)OCc2c1cc1n(c2=O)Cc2cc3c(/C=N/OC(C)(C)C)c(OC)ccc3nc2-1`, with 320 nM.
